Test results as given in ChEMBL document CHEMBL1955770, “Inhibition of S/G2 phase CDK4 reduces mitotic fidelity” (J Biol Chem, 2006).
Activity calls are given as the source filed them. The calls are words filed in the database; no cut-off is given here.

How the values were obtained:
[1] = Cell cycle arrest in human SK-MEL-13 cells assessed as effect on G2/M phase progression at 2 uM treated 6 hr post double hydroxyurea-synchrony release using propidium iodide staining by FACS analysis; type: functional, cell-based
HeLa [2] = assay: Cell cycle arrest in human HeLa cells assessed as accumulation at S phase at 2 uM treated 4 hr and measured 8 hr post double thymidine-synchrony release using propidium iodide staining by FACS analysis (reference value: 8 %); type: functional
Summary of the method: (§1)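 Cells harvested at set times post-release, fixed in 70% ethanol, stained with 5 μg/ml propidium iodide plus 0.5 mg/ml RNase A, and analysed by flow cytometry. Cell-cycle phase fractions calculated by ModFit.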

[3] = target: Cyclin-dependent kinase 4 (Homo sapiens) (UniProt P11802); assay: Inhibition of CDK4-mediated Rb phosphorylation at ser 795 in human HCT116 cells at IC50 after 4 hrs by immunoblot analysis; type: cell-based; details: HCT-116
Sequence of Cyclin-dependent kinase 4 (Homo sapiens) (P11802 whole entry): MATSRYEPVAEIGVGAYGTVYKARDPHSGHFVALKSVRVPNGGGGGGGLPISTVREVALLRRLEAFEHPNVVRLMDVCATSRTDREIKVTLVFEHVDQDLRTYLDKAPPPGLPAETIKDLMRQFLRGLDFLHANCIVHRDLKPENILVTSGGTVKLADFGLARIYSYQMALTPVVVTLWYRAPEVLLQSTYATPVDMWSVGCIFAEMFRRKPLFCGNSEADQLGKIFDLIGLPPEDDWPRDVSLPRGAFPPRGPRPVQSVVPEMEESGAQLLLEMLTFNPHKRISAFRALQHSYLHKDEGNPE
Summary of the method: (§2)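 Asynchronous HCT-116 cells (DMEM, 3 mM HEPES, 10% serum, 37 °C, 5% CO₂) were given increasing inhibitor doses for 4 or 24 h. Lysis in NETN with phosphatase and protease inhibitors, then SDS-PAGE, nitrocellulose transfer and immunoblot for phospho-Rb (Ser-795) with HRP secondary and chemiluminescence.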

[4] = Cell cycle arrest in Rb-competent human SK-MEL-13 cells assessed as accumulation at S phase at 2 uM after 24 hrs by FACS analysis; type: functional
Summary of the method: (§3)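 Ethanol-fixed cells stained with propidium iodide/RNase A, DNA content read by FACS, phase and sub-diploid fractions calculated with ModFit.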

HeLa [5] = assay: Decrease in borealin protein expression in human HeLa cells at 2 uM measured 14 hr post thymidine-synchrony release by immunoblot analysis; type: functional, cell-based
Summary of the method: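 Synchronized HeLa cells given 2 μM CDK4 inhibitor in early S phase and harvested at set times post-release. Lysed in supplemented NETN buffer on ice for 20 min. Lysates run on SDS-PAGE and immunoblotted for survivin, borealin and other chromosomal passenger proteins, with ECL detection. Cyclin D3 served as loading control.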

A2058 [6] = assay: Cell cycle arrest in human A2058 cells assessed as accumulation at G1 phase at 2 uM treated 1 hr and measured 12 hr post double hydroxyurea-synchrony release using propidium iodide staining by FACS analysis (reference value: 14 %); type: functional
SW480 = assay: Toxicity in human SW480 cells at IC50 after 3 days by MTT assay; type: cell-based; details: sw480, 72 h
HeLa [7] = assay: Induction of abberent mitosis in synchronized human HeLa cells expressing GFP-H2B assessed as micronuclei formation at 2 uM treated 1 hr and measured 12 hr post thymidine-synchrony release by time-lapse microscopy; type: functional, cell-based
[8] = Cell cycle arrest in human SK-MEL-13 cells assessed as accumulation at G1 phase at 2 uM treated 1 hr and measured 8 hr post double hydroxyurea-synchrony release using propidium iodide staining by FACS analysis (reference value: 10 %); type: functional, cell-based
Summary of the method: (§4)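 SK-Mel-13 cells synchronized with 2 mM hydroxyurea, then treated with 2 μM CDK4 inhibitor or left untreated 1 h after release. Harvested at indicated times post-release, ethanol-fixed, propidium iodide/RNase stained, and DNA content read by FACS. Proportions of G1, S and G2/M cells derived with ModFit.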

HeLa [9] = assay: Cell cycle arrest in synchronized human HeLa cells assessed as time required to reach anaphase/telophase at 2 uM by time-lapse microscopy (reference value: 78+/-51 mins); type: functional
HeLa [10] = assay: Cell cycle arrest in human HeLa cells assessed as accumulation at G2/M phase at 2 uM treated 4 hr and measured 10 hr post double thymidine-synchrony release using propidium iodide staining by FACS analysis (reference value: 31 %); type: functional; summary of the method: as §1
HeLa [11] = assay: Induction of abberent mitosis in human HeLa cells assessed as lagging chromosomes at 2 uM treated 1 hr and measured 12 hr post thymidine-synchrony release by fluorescence microscopy
HeLa [12] = assay: Induction of abberent mitosis in human HeLa cells expressing GFP-H2B assessed as low survivin staining cells at 2 uM by immunofluorescence method (reference value: 9%); type: functional
[13] = Cell cycle arrest in human SK-MEL-13 cells assessed as accumulation at G1 phase at 2 uM treated 1 hr and measured 10 hr post double hydroxyurea-synchrony release using propidium iodide staining by FACS analysis (reference value: 14 %); type: functional, cell-based; summary of the method: as §4
HeLa [14] = assay: Cell cycle arrest at G2 phase in human HeLa cells assessed as time taken to reach peak mitosis at 2 uM treated at early S phase post thymidine-synchrony release by immunoblot method (reference value: 9-10 hrs); type: functional
A2058 [15] = assay: Cell cycle arrest in human A2058 cells assessed as accumulation at G2/M phase at 2 uM treated 1 hr and measured 10 hr post double hydroxyurea-synchrony release using propidium iodide staining by FACS analysis (reference value: 65 %); type: functional
A2058 [16] = assay: Cell cycle arrest in human A2058 cells assessed as effect on G2/M phase progression at 2 uM treated 6 hr post double hydroxyurea-synchrony release using propidium iodide staining by FACS analysis; type: functional, cell-based
HeLa [17] = assay: Cell cycle arrest in human HeLa cells assessed as accumulation at S phase at 2 uM treated 2 hr and measured 8 hr post double thymidine-synchrony release using propidium iodide staining by FACS analysis (reference value: 8 %); type: functional; summary of the method: as §1
HeLa [18] = assay: Cell cycle arrest at G2 phase in human HeLa cells at 2 uM treated 8 hr and measured 12 hr post-synchrony release using Propidium iodide staining by FACS analysis; type: functional, cell-based
[19] = target: Cyclin-dependent kinase 4 (Homo sapiens) (UniProt P11802); assay: Inhibition of CDK4-mediated Rb phosphorylation at ser 795 in human HCT116 cells at IC90 after 24 hrs by immunoblot analysis; type: cell-based; details: HCT-116; summary of the method: as §2
HeLa [20] = assay: Cell cycle arrest in Rb-deficient human HeLa cells assessed as accumulation at G1 phase at 2 uM after 24 hrs by FACS analysis; type: functional; summary of the method: as §3
HeLa [21] = assay: Cell cycle arrest in human HeLa cells assessed as accumulation at G1 phase at 2 uM treated 2 hr and measured 8 hr post double thymidine-synchrony release using propidium iodide staining by FACS analysis (reference value: 6 %); type: functional
A2058 [22] = assay: Cell cycle arrest in human A2058 cells assessed as accumulation at S phase at 2 uM treated 1 hr and measured 8 hr post double hydroxyurea-synchrony release using propidium iodide staining by FACS analysis (reference value: 52 %); type: functional
HeLa [23] = assay: Cell cycle arrest in human HeLa cells assessed as accumulation at G2/M phase at 2 uM treated 2 hr and measured 8 hr post double thymidine-synchrony release using propidium iodide staining by FACS analysis (reference value: 86 %); type: functional; summary of the method: as §1
[24] = Cell cycle arrest in human SK-MEL-13 cells assessed as accumulation at G2/M phase at 2 uM treated 1 hr and measured 12 hr post double hydroxyurea-synchrony release using propidium iodide staining by FACS analysis (reference value: 50 %); type: functional, cell-based; summary of the method: as §4
NCI-H460 = assay: Antiproliferative activity against human H460a cells assessed as inhibition of S phase after 48 hrs by MTT assay; type: functional, cell-based; details: NCI-H460, 48 h
Summary of the method: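 Cells grown in DMEM with 3 mM HEPES and 10% Serum Supreme at 37 °C, 5% CO2. Proliferation read by MTT assay 48 h after drug addition; IC50 given as mean of two separate determinations, each in duplicate.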

| inhibition [3] | inhibition [19] | SMILES | Activity [1] | Activity (HeLa [2]) [%] | Activity [4] [%] | Activity (HeLa [5]) | Activity (A2058 [6]) [%] | Activity (SW480) | Activity (HeLa [7]) | Activity [8] [%] | Time (HeLa [9]) [min] | Activity (HeLa [10]) [%] | Activity (HeLa [11]) [%] | Activity (HeLa [12]) [%] | Activity [13] [%] | Time (HeLa [14]) [h] | Activity (A2058 [15]) [%] | Activity (A2058 [16]) | Activity (HeLa [17]) [%] | Activity (HeLa [18]) | other results |
| --- | --- | --- | --- | --- | --- | --- | --- | --- | --- | --- | --- | --- | --- | --- | --- | --- | --- | --- | --- | --- | --- |
| Active | Active | COc1cccc(C(=O)c2sc(Nc3ccc(N4CCN(C(C)C)CC4)cc3)nc2N)c1 | inactive | 4 | 7 | Active | 0 | Toxic | Active | 12 | 152 | 88 | 40 | 18 | 11 | 12 | 57 | inactive | 9 | Active | Activity (HeLa [20]): 49%; Activity (HeLa [21]): 7%; Activity (A2058 [22]): 23%; Activity (HeLa [23]): 84%; Activity [24]: 77%; IC50 (NCI-H460): 1.14 µM |
| Active | Active | CN1CCN(c2ccc(Nc3nc(N)c(C(=O)c4ccc5c(c4)OCCO5)s3)cc2)CC1 | inactive | 4 | 7 | Active | 0 | Toxic | Active | 12 | 152 | 88 | 40 | 18 | 11 | 12 | 57 | inactive | 9 | Active | Activity (HeLa [20]): 49%; Activity (HeLa [21]): 7%; Activity (A2058 [22]): 23%; Activity (HeLa [23]): 84%; Activity [24]: 77%; IC50 (NCI-H460): 8.12 µM |
